Assay results taken from ChEMBL document CHEMBL4145681, “Discovery of Novel Aminotetralines and Aminochromanes as Selective and Competitive Glycine Transporter 1 (GlyT1) Inhibitors” (J Med Chem, 2018).
Calls of active or inactive are those of the source. The rule behind the calls is not given here.

Tests used:
[1] = Clearance in human liver microsomes at 0.5 uM incubated up to 30 mins in presence of NADPH by LC-MS/MS method; format: ADME, microsome; conditions: read-out: CLH
[2] = biological target: T1, Sodium- and chloride-dependent glycine transporter 1 (Homo sapiens, UniProt P48067); assay: Displacement of [3H]N-Methyl-SSR504734 from human GlyT1c expressed in cell membranes incubated for 1 hr by liquid scintillation spectrometry
T1 sequence (P48067 whole entry): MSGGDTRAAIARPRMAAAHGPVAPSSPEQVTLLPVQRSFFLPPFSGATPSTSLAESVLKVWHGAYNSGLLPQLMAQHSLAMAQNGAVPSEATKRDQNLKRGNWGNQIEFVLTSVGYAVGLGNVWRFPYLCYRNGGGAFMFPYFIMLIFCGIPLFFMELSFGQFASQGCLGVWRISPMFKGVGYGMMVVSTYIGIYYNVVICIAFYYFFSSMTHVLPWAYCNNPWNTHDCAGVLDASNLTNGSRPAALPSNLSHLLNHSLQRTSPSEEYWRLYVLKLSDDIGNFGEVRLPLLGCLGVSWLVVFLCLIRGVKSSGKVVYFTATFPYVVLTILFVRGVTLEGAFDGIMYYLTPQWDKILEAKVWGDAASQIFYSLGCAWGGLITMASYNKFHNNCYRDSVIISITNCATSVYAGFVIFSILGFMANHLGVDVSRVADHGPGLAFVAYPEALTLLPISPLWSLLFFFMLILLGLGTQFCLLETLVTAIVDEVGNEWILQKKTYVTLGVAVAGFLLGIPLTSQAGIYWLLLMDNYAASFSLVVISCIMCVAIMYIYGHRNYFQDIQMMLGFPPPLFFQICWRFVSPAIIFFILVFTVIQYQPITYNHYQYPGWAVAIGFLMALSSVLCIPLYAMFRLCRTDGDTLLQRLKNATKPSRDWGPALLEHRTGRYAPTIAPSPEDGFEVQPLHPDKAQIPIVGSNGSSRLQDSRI

[3] = Clearance in rat liver microsomes at 0.5 uM incubated up to 30 mins in presence of NADPH by LC-MS/MS method; format: ADME, microsome; conditions: read-out: CLH
[4] = tested on: Mus musculus; assay: In-vivo binding affinity to GlyT1 in mouse assessed as target occupancy in forebrains dosed intraperitoneally using [3H]N-methyl-SSR504734 as radioligand after 1 hr by liquid scintillation counting method; format: functional; conditions: ip
How it was run: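 Mice dosed i.p. at several doses; forebrain homogenates then tested ex vivo for binding of a GlyT1 radioligand to give target occupancy, with ED50 for 50% occupancy estimated across the dose range.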

[5] = Efflux ratio in MDCK2-MDR1 cells at 1 uM incubated fro 1 hr by LC-MS/MS method; format: ADME, cell-based, Canis lupus familiaris; conditions: dog, MDCK-MDR1
[6] = fCmax in Sprague-Dawley rat brain at 2 mg/kg, ip measured after 8 to 24 hrs by LC-MS/MS method; format: ADME, organism-based; conditions: in vivo
[7] = biological target: T2, Sodium- and chloride-dependent glycine transporter 1 (Homo sapiens) (UniProt P48067); assay: Competitive inhibition of GlyT1c (unknown origin) expressed in Xenopus laevis oocytes clamped at -60 mV assessed as reduction in glycine-induced membrane currents at 300 nM pre-treated with glycine for 1 min followed by compound dosing for 3 mins by two-electrode voltage clamp assay; format: cell-based
T2 sequence (whole entry): T1 sequence (P48067 whole entry)
How it was run: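 Oocytes expressing GlyT1c were stimulated with 10 µM or 3000 µM glycine to evoke transporter current. Compound at 300 nM was added to the glycine solution, and % inhibition of the current was calculated. Mode of inhibition was judged by comparing inhibition at the two glycine levels. Data are mean ± SD, N>4 oocytes.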

[8] = Oral bioavailability in Sprague-Dawley rat at measured after 8 to 24 hrs by LC-MS/MS method; format: ADME, organism-based; conditions: in vivo
[9] = biological target: Cytochrome P450 3A4 (Homo sapiens, UniProt P08684); assay: Inhibition of CYP3A4 in human liver microsomes in presence of NADPH regeneration mixture using luciferin IPA-OH substrate by P450-Glo assay; format: ADME
Sequence of Cytochrome P450 3A4 (P08684 whole entry): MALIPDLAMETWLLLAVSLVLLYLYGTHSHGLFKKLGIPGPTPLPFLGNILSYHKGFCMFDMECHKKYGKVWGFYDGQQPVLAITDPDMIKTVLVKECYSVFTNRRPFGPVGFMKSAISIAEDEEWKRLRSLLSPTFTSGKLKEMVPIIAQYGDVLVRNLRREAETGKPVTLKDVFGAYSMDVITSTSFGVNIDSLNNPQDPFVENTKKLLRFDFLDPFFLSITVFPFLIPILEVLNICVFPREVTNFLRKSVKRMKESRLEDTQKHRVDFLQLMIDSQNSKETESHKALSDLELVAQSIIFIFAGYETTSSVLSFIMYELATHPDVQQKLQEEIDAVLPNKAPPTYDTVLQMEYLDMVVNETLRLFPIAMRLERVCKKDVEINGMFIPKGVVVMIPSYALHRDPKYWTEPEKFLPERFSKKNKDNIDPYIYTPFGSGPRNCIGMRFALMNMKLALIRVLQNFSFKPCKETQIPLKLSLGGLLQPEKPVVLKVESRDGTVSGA

[10] = Oral bioavailability in dog; format: ADME, organism-based, Canis lupus familiaris; conditions: in vivo
[11] = Permeability in MDCK2-MDR1 cells at 1 uM incubated fro 1 hr by LC-MS/MS method; format: ADME, cell-based, Canis lupus familiaris; conditions: dog, MDCK-MDR1; read-out: permeability
[12] = Solubility in water; format: physicochemical
[13] = biological target: Voltage-gated inwardly rectifying potassium channel KCNH2 (Homo sapiens, UniProt Q12809); assay: Inhibition of human ERG
Sequence of Voltage-gated inwardly rectifying potassium channel KCNH2 (Q12809 whole entry): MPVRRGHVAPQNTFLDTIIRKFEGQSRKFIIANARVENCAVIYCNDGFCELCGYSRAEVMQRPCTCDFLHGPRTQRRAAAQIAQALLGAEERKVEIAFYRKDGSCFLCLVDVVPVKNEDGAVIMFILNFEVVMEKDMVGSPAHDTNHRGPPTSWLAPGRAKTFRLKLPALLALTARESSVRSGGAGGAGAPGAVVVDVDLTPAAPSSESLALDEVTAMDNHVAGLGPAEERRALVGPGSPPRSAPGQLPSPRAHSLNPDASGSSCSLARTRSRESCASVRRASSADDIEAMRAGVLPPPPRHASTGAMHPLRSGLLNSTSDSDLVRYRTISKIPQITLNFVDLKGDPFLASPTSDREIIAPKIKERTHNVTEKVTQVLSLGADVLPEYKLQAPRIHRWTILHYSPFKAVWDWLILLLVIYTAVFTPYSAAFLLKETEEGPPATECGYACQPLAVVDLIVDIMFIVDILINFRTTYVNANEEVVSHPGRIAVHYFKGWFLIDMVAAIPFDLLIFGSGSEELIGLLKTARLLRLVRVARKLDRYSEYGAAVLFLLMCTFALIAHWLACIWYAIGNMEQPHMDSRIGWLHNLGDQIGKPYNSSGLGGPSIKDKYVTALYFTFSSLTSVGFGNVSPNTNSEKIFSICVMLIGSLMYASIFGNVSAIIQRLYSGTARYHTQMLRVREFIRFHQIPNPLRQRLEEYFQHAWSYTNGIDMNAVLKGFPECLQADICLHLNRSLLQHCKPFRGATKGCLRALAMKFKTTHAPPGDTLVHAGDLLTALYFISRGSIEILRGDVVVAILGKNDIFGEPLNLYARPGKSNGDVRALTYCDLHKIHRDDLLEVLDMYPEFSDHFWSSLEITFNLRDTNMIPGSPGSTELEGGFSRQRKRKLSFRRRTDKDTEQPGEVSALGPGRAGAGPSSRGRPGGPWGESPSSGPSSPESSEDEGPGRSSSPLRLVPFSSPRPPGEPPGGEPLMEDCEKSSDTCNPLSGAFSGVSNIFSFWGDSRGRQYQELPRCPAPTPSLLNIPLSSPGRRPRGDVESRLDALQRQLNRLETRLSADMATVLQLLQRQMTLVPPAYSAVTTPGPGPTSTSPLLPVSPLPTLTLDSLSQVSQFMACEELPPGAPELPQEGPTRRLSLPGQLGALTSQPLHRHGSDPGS

[14] = Ratio of free drug level in brain to plasma of Sprague-Dawley rat at 2 mg/kg, ip measured after 8 to 24 hrs by LC-MS/MS method; format: ADME, organism-based

microsomal CLint at 0.5 µM [1] | Ki [2] | microsomal CLint at 0.5 µM [3] | SMILES | ED50 [4] | further results
78 µL/min/mg | 660 nM | 40 µL/min/mg | N[C@H]1CCc2ccc(OCCNS(=O)(=O)c3ccccc3)cc2[C@H]1Cc1ccc(Cl)c(Cl)c1 | – | –
36 µL/min/mg | 2.6 nM | 10 µL/min/mg | Cn1cnc(S(=O)(=O)NCCOc2ccc3c(c2)[C@@H](Cc2ccc(Cl)c(Cl)c2)[C@@H](N)CC3)c1 (relative stereo) | > 20 mg/kg | –
92 µL/min/mg | 5.7 nM | 25 µL/min/mg | N[C@H]1CCc2ccc(OCCNS(=O)(=O)CC3CC3)cc2[C@H]1Cc1ccc(Cl)c(Cl)c1 (relative stereo) | 14 mg/kg | –
< 23 µL/min/mg | 44 nM | 66 µL/min/mg | CCCS(=O)(=O)NC1CN(c2ccc3c(c2)[C@@H](Cc2ccccc2)[C@@H](N2CCC2)CO3)C1 (relative stereo) | – | efflux ratio at 1 h, 1 µM [5]: 0.9
– | – | – | CCCS(=O)(=O)NCc1ccc2c(c1)[C@@H](Cc1ccccc1)[C@@H](NC)CC2 (relative stereo) | 2 mg/kg | –
44 µL/min/mg | 1.2 nM | 49 µL/min/mg | Cn1cc(S(=O)(=O)NCCOc2ccc3c(c2)[C@@H](Cc2ccc(Cl)c(Cl)c2)[C@@H](N)CC3)cn1 (relative stereo) | > 20 mg/kg | fCmax [6]: 0.2 nM
– | 1.1 nM | – | Cn1cnc(S(=O)(=O)NCCOc2ccc3c(c2)[C@@H](Cc2ccc(Cl)cc2)[C@@H](N)CC3)c1 (relative stereo) | – | –
55 µL/min/mg | 32 nM | 49 µL/min/mg | N[C@H]1CCc2ccc(OCCNS(=O)(=O)C3CCC3)cc2[C@H]1Cc1ccc(Cl)c(Cl)c1 (relative stereo) | – | –
– | 0.8 nM | – | Cn1cnc(S(=O)(=O)NCCOc2ccc3c(c2)[C@@H](Cc2cccc(C(F)(F)F)c2)[C@@H](N)CC3)c1 (relative stereo) | – | –
130 µL/min/mg | 124 nM | 343 µL/min/mg | Oc1ccc2c(c1)C(C1(c3ccc(Cl)cc3)CCC1)NCC2 (stereo not drawn) | – | inhibition [7]: Active; bioavailability [8]: < 1%; IC50 [9]: > 10 µM
173 µL/min/mg | 136 nM | 35 µL/min/mg | CCCCS(=O)(=O)NCCOc1ccc2c(c1)[C@@H](Cc1ccc(Cl)c(Cl)c1)[C@@H](N)CC2 (relative stereo) | – | –
25 µL/min/mg | 141 nM | 39 µL/min/mg | CS(=O)(=O)NCCOc1ccc2c(c1)[C@@H](Cc1ccc(Cl)c(Cl)c1)[C@@H](N)CC2 (relative stereo) | – | –
99 µL/min/mg | 163 nM | 95 µL/min/mg | N[C@H]1CCc2ccc(OCCNS(=O)(=O)c3cccs3)cc2[C@H]1Cc1ccc(Cl)c(Cl)c1 (relative stereo) | – | –
– | 1.2 nM | – | Cn1cnc(S(=O)(=O)NCCOc2ccc3c(c2)[C@@H](Cc2cc(F)cc(Cl)c2)[C@@H](N)CC3)c1 (relative stereo) | – | –
– | 1.2 nM | – | Cn1cnc(S(=O)(=O)NCCOc2ccc3c(c2)[C@@H](Cc2ccccc2)[C@@H](N2CCCC2)CC3)c1 | 1.6 mg/kg | efflux ratio at 1 h, 1 µM [5]: 7.2; bioavailability [8]: 29%; bioavailability [10]: 49%; Papp at 1 h, 1 µM [11]: 17 ×10⁻⁶ cm/s; solubility [12]: > 1000 µg/mL; fCmax [6]: 2 nM
< 23 µL/min/mg | 18 nM | 130 µL/min/mg | O=S(=O)(CC1CC1)NC1CN(c2ccc3c(c2)[C@@H](Cc2ccccc2)[C@@H](N2CCC2)CO3)C1 (relative stereo) | – | efflux ratio at 1 h, 1 µM [5]: 1; IC50 [13]: 11.4 µM
– | 1.2 nM | – | CN[C@H]1CCc2ccc(OCCNS(=O)(=O)CC3CC3)cc2[C@H]1Cc1ccccc1 | 1.4 mg/kg | bioavailability [8]: 22%; fCmax [6]: 2.3 nM
122 µL/min/mg | – | 302 µL/min/mg | CCCS(=O)(=O)NCc1ccc2c(c1)[C@@H](Cc1ccccc1)[C@@H](N1CCC1)CC2 (relative stereo) | – | –
< 23 µL/min/mg | 28 nM | 33 µL/min/mg | CCCS(=O)(=O)N[C@@H]1CCN(c2ccc3c(c2)[C@@H](Cc2ccccc2)[C@@H](N2CCC2)CC3)C1=O | – | efflux ratio at 1 h, 1 µM [5]: 1.6; IC50 [13]: 4.5 µM
– | 75 nM | – | Cn1cnc(S(=O)(=O)NCCOc2ccc3c(c2)[C@@H](Cc2ccccc2Cl)[C@@H](N)CC3)c1 (relative stereo) | – | –
– | 1.5 nM | – | Cn1cnc(S(=O)(=O)NCCOc2ccc3c(c2)[C@@H](Cc2cccc(Cl)c2)[C@@H](N)CC3)c1 (relative stereo) | 15 mg/kg | –
69 µL/min/mg | 69 nM | 125 µL/min/mg | Cn1cnc(S(=O)(=O)NCCOc2ccc3c(c2)[C@@H](Cc2ccccc2)[C@@H](NCC(F)(F)F)CC3)c1 (relative stereo) | – | efflux ratio at 1 h, 1 µM [5]: 1.4
113 µL/min/mg | 2.6 nM | 137 µL/min/mg | O=S(=O)(CC1CC1)NCCOc1ccc2c(c1)[C@@H](Cc1ccccc1)[C@@H](N1CCC1)CC2 | 0.5 mg/kg | efflux ratio at 1 h, 1 µM [5]: 1.6; IC50 [13]: 0.08 µM; bioavailability [8]: 8%; Kp uu [14]: 0.8; fCmax [6]: 9.9 nM
< 23 µL/min/mg | 2.6 nM | 42 µL/min/mg | CCCS(=O)(=O)NC1CN(c2ccc3c(c2)[C@@H](Cc2ccccc2)[C@@H](N2CCC2)CC3)C1 | – | efflux ratio at 1 h, 1 µM [5]: 1.4; IC50 [13]: 6.8 µM
– | 3.6 nM | – | Cn1cnc(S(=O)(=O)NCCOc2ccc3c(c2)[C@@H](Cc2ccccc2)[C@@H](N)CC3)c1 (relative stereo) | – | –
277 µL/min/mg | 3.3 nM | 37 µL/min/mg | Cn1cnc(S(=O)(=O)NCCOc2ccc3c(c2)[C@@H](Cc2ccccc2)[C@@H](N2CCC2)CO3)c1 | – | efflux ratio at 1 h, 1 µM [5]: 3.5
620 µL/min/mg | 3 nM | 450 µL/min/mg | CCCS(=O)(=O)NCCOc1ccc2c(c1)C(C1(c3ccc(Cl)cc3)CCC1)NCC2 (stereo not drawn) | – | inhibition [7]: Active; bioavailability [8]: 7%; Kp uu [14]: 0.54; IC50 [9]: 0.62 µM
– | 3 nM | – | Cn1cnc(S(=O)(=O)NCc2ccc3c(c2)[C@@H](Cc2ccccc2)[C@@H](N2CCC2)CC3)c1 (relative stereo) | 1.8 mg/kg | bioavailability [8]: 51%; bioavailability [10]: 75%
95 µL/min/mg | 35 nM | 17 µL/min/mg | CCCS(=O)(=O)NCCOc1ccc2c(c1)[C@@H](Cc1ccc(Cl)c(Cl)c1)[C@@H](N)CC2 (relative stereo) | – | inhibition [7]: Active; bioavailability [8]: 31%; Kp uu [14]: 0.05; IC50 [9]: > 10 µM
940 µL/min/mg | 940 nM | 239 µL/min/mg | O=S(=O)(CC1CC1)NCCOc1ccc2c(c1)[C@@H](Cc1ccccc1)[C@@H](N1CCC1)CO2 (relative stereo) | – | –
